Source: ChEMBL document CHEMBL1914438, “Synthesis and biological activity of novel N-cycloalkyl-(cycloalkylaryl)-2-[(3-R-2-oxo-2H-[1,2,4]triazino[2,3-c]quinazoline-6-yl)thio]acetamides” (2011)
Activity calls are given as the source filed them. The rule behind the calls is not given here.

Legend:
[1] = system: Mycobacterium; test: Antibacterial activity against Mycobacterium luteum assessed as zone of inhibition at 0.01 mg/mL after 24 hrs by stiff-plate agar-diffusion method; assay type: functional
In short: (§1)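 Stiff-plate agar diffusion. Inoculum 10^9 c.f.u./mL. Compounds were streaked across grooves in the agar nutrient plate and left to diffuse. Plates were incubated 24 h at 35 °C. Read-out was inhibition zone diameter: 11–15 mm not sensitive, 16–25 mm sensitive, >25 mm highly sensitive. Vancomycin and oxacillin were the standards. Three repeats.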

[2] = system: Staphylococcus aureus; test: Antibacterial activity against Staphylococcus aureus assessed as zone of inhibition at 0.01 mg/mL after 24 hrs by stiff-plate agar-diffusion method; assay type: functional; in short: as §1
[3] = system: Escherichia coli; test: Antibacterial activity against Escherichia coli assessed as zone of inhibition at 0.01 mg/mL after 24 hrs by stiff-plate agar-diffusion method; assay type: functional; in short: as §1
[4] = system: Aspergillus niger; test: Antifungal activity against Aspergillus niger assessed as zone of inhibition at 0.01 mg/mL after 48 to 72 hrs by stiff-plate agar-diffusion method; assay type: functional
In short: (§2)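 Fungi were tested by stiff-plate agar diffusion from a 10^9 c.f.u./mL inoculum. Compounds were placed in agar grooves and allowed to diffuse. Incubation was 48–72 h at 28–30 °C. Inhibition zone diameter was scored as not sensitive (11–15 mm), sensitive (16–25 mm) or highly sensitive (>25 mm). Nystatin was the standard. Experiments were done in triplicate.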

[5] = system: Yamadazyma tenuis; test: Antifungal activity against Candida tenuis assessed as zone of inhibition at 0.01 mg/mL after 48 to 72 hrs by stiff-plate agar-diffusion method; assay type: functional; in short: as §2
[6] = system: Photobacterium leiognathi; test: Antibacterial activity against Photobacterium leiognathi Sh1 assessed as inhibition of bacterial luminescence at 0.025 mg/mL after 10 mins by bioluminometry-based chronic action test; assay type: functional; design: scale not given: the % may be the effect or the level left
In short: (§3)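 Chronic (growth plus luminescence) test with P. leiognathi Sh1 at 10^5 cells/mL in chloride solution, compounds added in DMSO. After 10 min at 25 °C, growth medium added at 1:50 and the mix incubated 16–18 h at 30 °C. Luminescence then measured by bioluminometer as % of untreated control. Tetracycline reference.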

[7] = system: UO-31; test: Cytotoxicity against human UO31 cells assessed as cell growth at 10^-5 M after 48 hrs by SRB assay; assay type: functional; settings: UO-31, 48 h, read-out: Activity
In short: (§4)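 NCI human tumor cell line panel from nine cancer types. Each line was inoculated and preincubated 24–48 h, then exposed to a single concentration (10^-5 M) for 48 h. Growth was read by sulforhodamine B protein staining, measured spectrophotometrically. Value reported as percent growth of treated cells relative to untreated controls.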

[8] = system: Photobacterium leiognathi; test: Antibacterial activity against Photobacterium leiognathi Sh1 assessed as inhibition of bacterial luminescence at 0.25 mg/mL after 10 mins by bioluminometry-based chronic action test; assay type: functional; design: scale not given: the % may be the effect or the level left; in short: as §3
[9] = system: Photobacterium leiognathi; test: Antibacterial activity against Photobacterium leiognathi Sh1 assessed as inhibition of bacterial luminescence at 0.1 mg/mL after 10 mins by bioluminometry-based chronic action test; assay type: functional; design: scale not given: the % may be the effect or the level left; in short: as §3
[10] = system: SNB-75; test: Cytotoxicity against human SNB75 cells assessed as cell growth at 10^-5 M after 48 hrs by SRB assay; assay type: functional; settings: SNB-75, 48 h, read-out: Activity; in short: as §4
[11] = system: CCRF-CEM; test: Cytotoxicity against human CCRF-CEM cells assessed as cell growth at 10^-5 M after 48 hrs by SRB assay; assay type: functional; settings: read-out: Activity
In short: (§5)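 NCI 60-cell-line one-dose primary screen: cells inoculated and preincubated 24–48 h, then test agent added at a single 10^-5 M concentration for a further 48 h. Endpoint is sulforhodamine B protein staining read spectrophotometrically. Reported as percent growth relative to untreated control cells.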

[12] = system: Photobacterium leiognathi; test: Antibacterial activity against Photobacterium leiognathi Sh1 assessed as inhibition of bacterial luminescence at 0.25 mg/mL after 10 mins by bioluminometry-based acute action test; assay type: functional; design: scale not given: the % may be the effect or the level left
In short: (§6)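 Marine P. leiognathi Sh1 (Azov Sea shrimp isolate) diluted in chloride solution to 10^5 cells/mL; compounds suspended in DMSO mixed with 1 mL bacterial suspension. Acute test: 10 min at 25 °C, then bioluminescence measured by bioluminometer as % of compound-free control. Tetracycline reference.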

[13] = system: Yamadazyma tenuis; test: Antifungal activity against Candida tenuis at 1 to 5 mg/mL after 48 to 72 hrs by stiff-plate agar-diffusion method; assay type: functional, organism-based
In short: (§7)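 Fungal plates run by stiff-plate agar diffusion, substances applied to grooves at 5 mg/mL; 10^9 c.f.u./mL cells; incubation 48–72 h at 28–30 °C. Inhibition zone diameter scored (11–15 mm not sensitive, 16–25 mm sensitive, >25 mm highly sensitive). Nystatin standard; experiments done three times.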

[14] = system: CAKI-1; test: Cytotoxicity against human Caki1 cells assessed as cell growth at 10^-5 M after 48 hrs by SRB assay; assay type: functional; settings: CAKI-1, 48 h, read-out: Activity; in short: as §5
[15] = system: Mycobacterium; test: Antibacterial activity against Mycobacterium luteum at 1 to 5 mg/mL after 24 hrs by stiff-plate agar-diffusion method; assay type: functional, organism-based
In short: (§8)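 Agar diffusion (stiff plate) with test substances at 5 mg/mL in grooves, allowed to diffuse into nutrient agar; inoculum 10^9 c.f.u./mL; bacteria incubated 24 h at 35 °C. Read-out: inhibition zone diameter (not sensitive 11–15 mm, sensitive 16–25 mm, highly sensitive >25 mm). Vancomycin and oxacillin as standards; three repeats.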

[16] = system: Escherichia coli; test: Antibacterial activity against Escherichia coli at 1 to 5 mg/mL after 24 hrs by stiff-plate agar-diffusion method; assay type: functional, organism-based; in short: as §8
[17] = system: Photobacterium leiognathi; test: Antibacterial activity against Photobacterium leiognathi Sh1 assessed as inhibition of bacterial luminescence at 0.025 mg/mL after 10 mins by bioluminometry-based acute action test; assay type: functional; design: scale not given: the % may be the effect or the level left; in short: as §6
[18] = system: Photobacterium leiognathi; test: Antibacterial activity against Photobacterium leiognathi Sh1 assessed as inhibition of bacterial luminescence at 0.1 mg/mL after 10 mins by bioluminometry-based acute action test; assay type: functional; design: scale not given: the % may be the effect or the level left; in short: as §6
[19] = system: PC-3; test: Cytotoxicity against human PC3 cells assessed as cell growth at 10^-5 M after 48 hrs by SRB assay; assay type: functional; settings: PC-3, 48 h, read-out: Activity; in short: as §4
[20] = system: Staphylococcus aureus; test: Antibacterial activity against Staphylococcus aureus at 1 to 5 mg/mL after 24 hrs by stiff-plate agar-diffusion method; assay type: functional, organism-based; in short: as §8
[21] = system: Aspergillus niger; test: Antifungal activity against Aspergillus niger at 1 to 5 mg/mL after 48 to 72 hrs by stiff-plate agar-diffusion method; assay type: functional, organism-based; in short: as §7
[22] = system: Staphylococcus aureus; test: Antibacterial activity against Staphylococcus aureus assessed as zone of inhibition at 0.5 mg/mL after 24 hrs by stiff-plate agar-diffusion method; assay type: functional; settings: read-out: DIZ
[23] = system: Aspergillus niger; test: Antifungal activity against Aspergillus niger assessed as zone of inhibition at 0.1 mg/mL after 48 to 72 hrs by stiff-plate agar-diffusion method; assay type: functional; settings: read-out: DIZ
[24] = system: Yamadazyma tenuis; test: Antifungal activity against Candida tenuis assessed as zone of inhibition at 0.1 mg/mL after 48 to 72 hrs by stiff-plate agar-diffusion method; assay type: functional; settings: read-out: DIZ
[25] = system: Aspergillus niger; test: Antifungal activity against Aspergillus niger assessed as zone of inhibition of late spore formation at 0.5 mg/mL after 48 to 72 hrs by stiff-plate agar-diffusion method; assay type: functional; settings: read-out: DIZ
[26] = system: Staphylococcus aureus; test: Antibacterial activity against Staphylococcus aureus assessed as zone of inhibition at 0.1 mg/mL after 24 hrs by stiff-plate agar-diffusion method; assay type: functional; settings: read-out: DIZ
[27] = system: Mycobacterium; test: Antibacterial activity against Mycobacterium luteum assessed as zone of inhibition at 0.5 mg/mL after 24 hrs by stiff-plate agar-diffusion method; assay type: functional; settings: read-out: DIZ
[28] = system: Escherichia coli; test: Antibacterial activity against Escherichia coli assessed as zone of inhibition at 0.1 mg/mL after 24 hrs by stiff-plate agar-diffusion method; assay type: functional; settings: read-out: DIZ
[29] = system: Yamadazyma tenuis; test: Antifungal activity against Candida tenuis assessed as zone of inhibition at 0.5 mg/mL after 48 to 72 hrs by stiff-plate agar-diffusion method; assay type: functional; settings: read-out: DIZ
[30] = system: Escherichia coli; test: Antibacterial activity against Escherichia coli assessed as zone of inhibition at 0.5 mg/mL after 24 hrs by stiff-plate agar-diffusion method; assay type: functional; settings: read-out: DIZ
[31] = system: Mycobacterium; test: Antibacterial activity against Mycobacterium luteum assessed as zone of inhibition at 0.1 mg/mL after 24 hrs by stiff-plate agar-diffusion method; assay type: functional; settings: read-out: DIZ
[32] = system: Photobacterium leiognathi; test: Antibacterial activity against Photobacterium leiognathi Sh1 at 0.1 to 0.25 ug/mL; assay type: functional, organism-based
[33] = in the assay text read “after 16 to 18 hrs” for “after 10 mins”

Molecule	Activity [12]	Activity [13]	Activity [15]	Activity [16]	Activity [17]	Activity [18]	Activity [20]	Activity [21]	Activity [6]	Activity [8]	Activity [9]	other results
NYSTATIN	–	–	–	–	–	–	–	–	–	–	–	inhibition zone (IZ) [1]: 15 mm; inhibition zone (IZ) [2]: 11 mm; inhibition zone (IZ) [3]: 0 mm; inhibition zone (IZ) [4]: 25 mm; inhibition zone (IZ) [5]: 24 mm
Cc1nn2c(SCC(=O)O)nc3ccccc3c2nc1=O	0%	inactive	inactive	inactive	66.7%	0%	inactive	inactive	–	–	–	Activity [6, 33]: 36.4%; growth at 10 µM [7]: 87.1%; Activity [8, 33]: 0%; Activity [9, 33]: 61.5%; growth at 10 µM [10]: 83.5%; growth at 10 µM [11]: 93.3%; growth at 10 µM [14]: 96%; growth at 10 µM [19]: 84.5%
CCC1C2CCC(C2)C1NC(=O)CSc1nc2ccccc2c2nc(=O)c(C)nn12 (centres undefined)	62.5%	inactive	inactive	inactive	91.67%	104.17%	inactive	inactive	–	–	–	Activity [6, 33]: 90.28%; Activity [8, 33]: 86.11%; Activity [9, 33]: 93.06%
Cc1nn2c(SCC(=O)Nc3ccc(C45CC6CC(CC(C6)C4)C5)cc3)nc3ccccc3c2nc1=O	32.86%	–	–	–	90%	65.71%	–	–	86.96%	50%	94.57%	zone of inhibition at 500 µg/mL [22]: 0 mm; zone of inhibition at 100 µg/mL [23]: 0 mm; zone of inhibition at 100 µg/mL [24]: 0 mm; zone of inhibition at 500 µg/mL [25]: 21 mm; zone of inhibition at 100 µg/mL [26]: 0 mm; zone of inhibition at 500 µg/mL [27]: 0 mm; zone of inhibition at 100 µg/mL [28]: 0 mm; zone of inhibition at 500 µg/mL [29]: 0 mm; zone of inhibition at 500 µg/mL [30]: 0 mm; zone of inhibition at 100 µg/mL [31]: 0 mm
Cc1n[nH]c(-c2ccccc2N)nc1=O	–	–	–	–	–	–	–	–	–	–	–	Activity [32]: Active
O=C(CSc1nc2ccccc2c2nc(=O)c(-c3ccccc3)nn12)Nc1ccc(C23CC4CC(CC(C4)C2)C3)cc1	54.41%	inactive	inactive	inactive	102.94%	80.88%	inactive	inactive	118.75%	66.25%	111.25%	–
Cc1ccc(-c2nn3c(SCC(=O)Nc4ccc(C56CC7CC(CC(C7)C5)C6)cc4)nc4ccccc4c3nc2=O)cc1	50%	inactive	inactive	inactive	84.62%	96.15%	inactive	inactive	170%	16%	140%	–
O=C(CSc1nc2ccccc2c2nc(=O)c(-c3ccccc3)nn12)NC12CC3CC(CC(C3)C1)C2	56.52%	inactive	inactive	inactive	86.96%	80.43%	inactive	inactive	97.14%	78.57%	85.71%	–
CN(C)[C@@H]1C(O)=C(C(N)=O)C(=O)[C@@]2(O)C(O)=C3C(=O)c4c(O)cccc4[C@@](C)(O)[C@H]3C[C@@H]12 [TETRACYCLINE]	0%	–	–	–	80.7%	9.1%	–	–	–	–	–	Activity [6, 33]: 0%; Activity [8, 33]: 0%; Activity [9, 33]: 0%
Cc1onc(-c2ccccc2)c1C(=O)N[C@@H]1C(=O)N2[C@@H]1SC(C)(C)[C@@H]2C(=O)O [OXACILLIN]	–	–	–	–	–	–	–	–	–	–	–	zone of inhibition at 10 µg/mL ([1]; read-out: DIZ): 0 mm; zone of inhibition at 10 µg/mL ([2]; read-out: DIZ): 21 mm; zone of inhibition at 10 µg/mL ([3]; read-out: DIZ): 0 mm; zone of inhibition at 10 µg/mL ([4]; read-out: DIZ): 0 mm; zone of inhibition at 10 µg/mL ([5]; read-out: DIZ): 0 mm
Cc1nn2c(SCC(=O)NC34CC5CC(CC(C5)C3)C4)nc3ccccc3c2nc1=O	0%	inactive	inactive	inactive	36%	0%	inactive	inactive	25%	0%	1.88%	–
